Data as given in ChEMBL document CHEMBL1122603, “2-Acetylpyridine thiosemicarbazones. 9. Derivatives of 2-acetylpyridine 1-oxide as potential antimalarial agents” (1984).
In brackets after ≈: the same amount, converted by molar mass.

Key:
[1] = test system: Mus musculus; assay: In vivo antimalarial activity against Plasmodium berghei in the mice (Mus musculus) at 640 mg/kg dosage; format: functional
In short: (§1)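 Mortality-based mouse test against the drug-sensitive P. berghei strain KBG 173, run at the Leo Rane Laboratory. Groups of five mice per dose level were scored for cures and for toxic deaths.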

[2] = test system: Plasmodium berghei; assay: Increase in mean survival time in Plasmodium berghei inoculated mice (Mus musculus) following 160 mg/kg administration; format: functional
[3] = test system: Plasmodium berghei; assay: Increase in mean survival time in Plasmodium berghei inoculated mice (Mus musculus) following 40 mg/kg administration; format: functional
[4] = test system: Mus musculus; assay: In vivo antimalarial activity against Plasmodium berghei in the mice (Mus musculus) at 320 mg/kg dosage; format: functional; in short: as §1
[5] = test system: Mus musculus; assay: In vivo antimalarial activity against Plasmodium berghei in the mice (Mus musculus) at 80 mg/kg dosage; format: functional; in short: as §1
[6] = test system: Mus musculus; assay: In vivo antimalarial activity against Plasmodium berghei in the mice (Mus musculus) at 640 mg/kg dosage; T= Toxicity; format: functional, organism-based; parameters: dose 640 mg/kg; in short: as §1
[7] = test system: Plasmodium falciparum; assay: In vitro antimalarial potency against multidrug-resistant Plasmodium falciparum Vietnam Smith strain; format: functional; conditions: read-out: ID50 (the source's name)
In short: (§2)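 Semiautomated culture assay on P. falciparum. Stocks were 1 mg/mL in 1:1 DMSO/EtOH, diluted in culture medium as seven 2-fold steps over a 64-fold range, with chloroquine and mefloquine as plate controls. Plates ran 24 h at 37 °C under 5% O2/5% CO2/90% N2, then [G-3H]hypoxanthine was added for 18 h more. Harvested incorporation was read by scintillation counting as the viability index.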

[8] = test system: Plasmodium falciparum; assay: In vitro antimalarial potency against chloroquine-sensitive, pyrimethamine-resistant Plasmodium falciparum CAMP; format: functional; conditions: read-out: ID50 (the source's name); in short: as §2
[9] = test system: Mus musculus; assay: In vivo antimalarial activity against Plasmodium berghei in the mice (Mus musculus) at 640 mg/kg dosage; C=cure; format: functional, organism-based; parameters: dose 640 mg/kg; in short: as §1
[10] = test system: Mus musculus; assay: In vivo antimalarial activity against Plasmodium berghei in the mice (Mus musculus) at 20 mg/kg dosage; format: functional; in short: as §1
[11] = test system: Mus musculus; assay: In vivo antimalarial activity against Plasmodium berghei in the mice (Mus musculus) at 320 mg/kg dosage; C=cure; format: functional, organism-based; parameters: dose 320 mg/kg; in short: as §1
[12] = test system: Mus musculus; assay: In vivo antimalarial activity against Plasmodium berghei in the mice (Mus musculus) at 320 mg/kg dosage; T= Toxicity; format: functional, organism-based; parameters: dose 320 mg/kg; in short: as §1
[13] = test system: Mus musculus; assay: In vivo antimalarial activity against Plasmodium berghei in the mice (Mus musculus) at 80 mg/kg dosage; C=cure; format: functional, organism-based; parameters: dose 80 mg/kg; in short: as §1
[14] = test system: Mus musculus; assay: In vivo antimalarial activity against Plasmodium berghei in the mice (Mus musculus) at 160 mg/kg dosage; C=cure; format: functional, organism-based; parameters: dose 160 mg/kg; in short: as §1
[15] = test system: Mus musculus; assay: In vivo antimalarial activity against Plasmodium berghei in the mice (Mus musculus) at 160 mg/kg dosage; format: functional; in short: as §1
[16] = test system: Mus musculus; assay: In vivo antimalarial activity against Plasmodium berghei in the mice (Mus musculus) at 40 mg/kg dosage; format: functional; in short: as §1

Row | Compound | increase in mean survival time [1] [days] | increase in mean survival time [2] [days] | increase in mean survival time [3] [days] | increase in mean survival time [4] [days] | increase in mean survival time [5] [days] | IC50 [7] [µg/mL] | IC50 [8] [µg/mL] | cures (mice cured) [9] | further results
1 | 3-Aza-bicyclo[3.2.2]nonane-3-carbothioic acid [1-(1-oxy-pyridin-2-yl)-ethylidene]-hydrazide; compound with copper(I) chloride | 2.4 | 1.4 | -0.3 | – | – | – | – | – | –
2 | CC(N/N=C(\S)N1CCCCCC1)c1cccc[n+]1[O-] (stereo not drawn) | 3.5 | 0.8 | -0.2 | 1.6 | 0.4 | – | – | – | –
3 | C/C(=N\N=C(/S)N1CCN(C=O)CC1)c1cccc[n+]1[O-] | – | 0.3 | -0.3 | – | – | – | – | – | increase in mean survival time [6]: Toxic
4 | C/C(=N\N=C(/S)N1CC(C)OC(C)C1)c1cccc[n+]1[O-] (stereo not drawn) | – | 6.1 | 4.9 | – | 6.1 | 0.046 (≈ 0.149 µM) | 0.041 (≈ 0.133 µM) | Cures | –
5 | CCOC(=O)N1CCN(/C(S)=N/NC(C)c2cccc[n+]2[O-])CC1 (stereo not drawn) | 9 | 6.6 | – | 8 | 6 | – | – | – | increase in mean survival time ([3]; 40 mg/kg): 1.2 days
6 | CC(N/N=C(\S)N1CC2CCC(CC2)C1)c1cccc[n+]1[O-] (stereo not drawn) | – | 0.9 | -0.3 | 2.5 | 0.7 | – | – | Cures | increase in mean survival time [10]: -0.1 days
7 | CC(N/N=C(\S)N1CCCC1)c1cccc[n+]1[O-] (stereo not drawn) | 1.6 | 0 | 0.8 | – | – | – | – | – | –
8 | C/C(=N\N=C(/S)N1CCCCC1)c1cccc[n+]1[O-] | – | 6.3 | 3.5 | – | 1.3 | – | – | Cures | cure outcome [11]: Cures
9 | CC(N/N=C(\S)N1CCCCC1)c1cccc[n+]1[O-] (stereo not drawn) | 1.8 | 0.2 | 0.2 | – | – | – | – | – | –
10 | CC(N/N=C(\S)N1CCN(c2ccccn2)CC1)c1cccc[n+]1[O-] (stereo not drawn) | 3.4 | 0.2 | – | – | – | – | – | – | –
11 | C/C(=N\N=C(/S)N1CCSCC1)c1cccc[n+]1[O-] | 1.5 | 0.9 | 0.1 | – | – | – | 0.044 (≈ 0.148 µM) | – | –
12 | C/C(=N\N=C(/S)N1CCCC(C)C1)c1cccc[n+]1[O-] (stereo not drawn) | – | 4.7 | 1.5 | 1.4 | 1.6 | 0.051 (≈ 0.174 µM) | 0.039 (≈ 0.133 µM) | Cures | –
13 | C/C(=N\N=C(/S)N1CCC(C)CC1)c1cccc[n+]1[O-] | – | 2.3 | 0.6 | 4.2 | 2.2 | 0.073 (≈ 0.25 µM) | 0.074 (≈ 0.253 µM) | Cures | –
14 | C/C(=N\N=C(/S)N1CCN(c2ccccn2)CC1)c1cccc[n+]1[O-] | – | 1.9 | 0.5 | – | 0.3 | – | – | Cures | cure outcome [11]: Cures
15 | C/C(=N\N=C(/S)N1CCCCCC1)c1cccc[n+]1[O-] | 7.1 | 3.1 | 0.9 | 4.9 | 0.7 | – | – | – | –
16 | CCOC(=O)N1CCN(/C(S)=N/N=C(\C)c2cccc[n+]2[O-])CC1 | – | – | 4.7 | – | – | – | – | – | increase in mean survival time [12]: Toxic; increase in mean survival time [13]: Cures; increase in mean survival time [6]: Toxic; increase in mean survival time [14]: Cures
17 | C/C(=N\N=C(/S)N1CC2CCC(CC2)C1)c1cccc[n+]1[O-] | – | 1.1 | -0.7 | 4.9 | 0.1 | 0.083 (≈ 0.261 µM) | 0.086 (≈ 0.27 µM) | Cures | –
18 | C/C(=N\N=C(/S)N1CCCCC1C)c1cccc[n+]1[O-] (stereo not drawn) | – | – | 2.3 | – | 3.3 | 0.08 (≈ 0.274 µM) | 0.077 (≈ 0.263 µM) | Cures | cure outcome [11]: Cures; increase in mean survival time [14]: Cures
19 | C/C(=N\N=C(/S)N1CCCC1)c1cccc[n+]1[O-] | 5.9 | 1.5 | 0.9 | – | 1.1 | 0.044 (≈ 0.166 µM) | 0.048 (≈ 0.182 µM) | – | cure outcome [11]: Cures
20 | C/C(=N\N=C(/S)N1CCN(c2ccccc2)CC1)c1cccc[n+]1[O-] | 8.3 | 3.5 | 0.1 | 9.1 | 1.7 | – | 0.062 (≈ 0.174 µM) | – | –
21 | C/C(=N\N=C(/S)N(C)C)c1cccc[n+]1[O-] | 6.9 | – | – | – | 0.7 | 0.078 (≈ 0.327 µM) | 0.054 (≈ 0.227 µM) | – | increase in mean survival time [12]: Toxic; increase in mean survival time [15]: 4.2 days; increase in mean survival time [16]: 2.3 days
